# In paper PMC3068526 (Science (New York, N.Y.), 2010):
# What was measured:
# GOAT = target: T1, GOAT (Homo sapiens, UniProt Q96T53); type: cell-based
# T1 sequence (Q96T53 1-435): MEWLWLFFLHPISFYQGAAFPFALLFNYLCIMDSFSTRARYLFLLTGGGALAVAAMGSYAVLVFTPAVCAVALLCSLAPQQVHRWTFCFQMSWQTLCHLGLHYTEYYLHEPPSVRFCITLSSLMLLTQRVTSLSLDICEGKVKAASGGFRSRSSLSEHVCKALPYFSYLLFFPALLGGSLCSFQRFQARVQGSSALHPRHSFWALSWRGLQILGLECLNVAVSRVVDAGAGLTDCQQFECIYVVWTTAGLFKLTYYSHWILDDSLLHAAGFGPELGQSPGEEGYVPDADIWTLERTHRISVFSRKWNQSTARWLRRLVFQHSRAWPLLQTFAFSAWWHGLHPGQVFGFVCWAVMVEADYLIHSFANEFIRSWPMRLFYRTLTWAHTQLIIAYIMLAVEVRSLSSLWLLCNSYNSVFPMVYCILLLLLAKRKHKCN
# Summary of the method: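 HeLa and HEK cells stably expressing GOAT and preproghrelin were grown in octanoic acid-supplemented medium. Acyl and desacyl ghrelin were measured after test compound exposure, either as a time course at 6 μM in HeLa cells or as a dose-response after 24 h incubation. IC50 was derived from the acyl ghrelin reduction.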
# [1] = system: recombinant microsomal GOAT; test: in vitro acyltransferase inhibition assay; type: biochemical; conditions: 100 nM compound, within 5 min (5 min reaction), radioactive assay
# [2] = system: recombinant solubilized or microsomal GOAT; test: UV crosslinking of biotin-tagged benzoyl-phenylalanine analogs to GOAT; type: binding; conditions: competitor at 100 μM
# Summary of the method: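 Solubilized GOAT was UV-crosslinked with biotin-tagged benzophenylalanine-containing probe analogs (L5BP, F4BP) at 5 μM, with or without 100 μM unlabelled test compound as competitor. Cross-linked GOAT was detected on immunoblots with streptavidin, and loading was checked with anti-FLAG.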
# p300 HAT = test: in vitro inhibition of acetyl-CoA utilizing enzyme p300 HAT; type: biochemical; conditions: at 10 μM
# PCAF HAT = test: in vitro inhibition of acetyl-CoA utilizing enzyme PCAF HAT; type: biochemical; conditions: at 10 μM
# [3] = system: serotonin N-acetyltransferase; test: in vitro inhibition of serotonin N-acetyltransferase; type: biochemical; conditions: at 10 μM
# cell viability = test: cell viability; type: cell-based; conditions: in the concentration range studied
# GHSR-1a receptor = GHSR-1a receptor antagonism; type: cell-based
# [4] = system: wild type (wt) C57BL6 animals; test: serum acyl and desacyl ghrelin levels in mice after intraperitoneal dosing; type: in vivo, mouse; conditions: 11 μmol/kg (40 mg/kg) intraperitoneal, wt C57BL6 mice on MCT diet
# Summary of the method: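 Wild-type C57BL6 mice on a medium-chain triglyceride diet were given a single IP dose of test compound at 11 μmol/kg (40 mg/kg), or the D4-Tat control or vehicle (n = 5). Serum acyl and desacyl ghrelin and percent acyl ghrelin were measured at 6, 12 and 24 h. Standard errors are reported.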
# wt C57BL6 mice = test: body weight and QMR fat/lean mass in wt mice on MCT diet, one month treatment; type: in vivo, mouse; conditions: 11 μmol/kg IP every 24 h
# Summary of the method: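 Wild-type C57BL6 mice on a medium-chain triglyceride diet received test compound at 11 μmol/kg IP every 24 h for one month (n = 5) or vehicle (n = 6). Body mass was recorded daily, and fat and lean mass were determined by quantitative magnetic resonance. Standard errors are reported.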
# wt mice [5] = test: blood chemistries and blood cell counts after one month of treatment; type: in vivo, mouse
# [6] = system: ghrelin knockout C57BL6 mice; test: body weight and adiposity in ghrelin knockout mice; type: in vivo, mouse
# wt mice [7] = test: weight gain in wt mice fed a high fat diet; type: in vivo, mouse
# human islet cells = test: insulin response of human islet cells to a glucose challenge; type: cell-based; conditions: human islet cells pre-treated with compound
# ghrelin knockout animals = test: intraperitoneal glucose challenge in ghrelin knockout animals; type: in vivo, mouse; conditions: compared to vehicle or to wt animals analyzed in parallel
# UCP2 mRNA = test: QRT-PCR of islets and gastric fundus isolated from treated mice; type: in vivo, mouse
# [8] = ghrelin knockout mice on MCT diet, 11 μmol/kg, 1 mo
smiles,measurement,setting,value
CCCCCCC(SCCNC(=O)CCNC(=O)[C@H](O)C(C)(C)COP(=O)(O)OP(=O)(O)OC[C@H]1O[C@@H](n2cnc3c(N)ncnc32)[C@H](O)[C@@H]1OP(=O)(O)O)C(=O)NC[C@H](NC(=O)[C@H](CO)NC(=O)CN)C(=O)N[C@@H](Cc1ccccc1)C(=O)N[C@@H](CC(C)C)C(=O)N[C@@H](CO)C(=O)N1CCC[C@H]1C(=O)N[C@@H](CCC(=O)O)C(=O)N[C@@H](Cc1c[nH]cn1)C(=O)N[C@@H](CCC(N)=O)C(=O)NCCCCCC(=O)N[C@@H](Cc1ccc(O)cc1)C(=O)NCC(=O)N[C@@H](CCCNC(=N)N)C(=O)N[C@@H](CCCCN)C(=O)N[C@@H](CCCCN)C(=O)N[C@@H](CCCNC(=N)N)C(=O)N[C@@H](CCCNC(=N)N)C(=O)N[C@@H](CCC(N)=O)C(=O)N[C@@H](CCCNC(=N)N)C(=O)N[C@@H](CCCNC(=N)N)C(=O)N[C@@H](CCCNC(=N)N)C(N)=O (stereo partly shown) [GO-CoA-Tat],inhibition of production of desacyl ghrelin,GOAT; GOAT/preproghrelin stably expressing HeLa and HEK cells,not desacyl ghrelin
same,exposure time needed for maximal inhibition of acyl ghrelin,"GOAT; preproghrelin/GOAT-transfected HeLa and HEK cells, 6 μM in HeLa time course",24 h
same,GOAT inhibition,[1],Virtually complete GOAT inhibition
same,blocking of cross-linking of F4BP/L5BP analogs to GOAT (competitor),[2],can be blocked by GO-CoA-Tat
same,inhibition of p300 HAT,p300 HAT,less than 15%
same,inhibition of PCAF HAT,PCAF HAT,less than 15%
same,inhibition of serotonin N-acetyltransferase,[3],less than 15%
same,toxicity to cell viability,cell viability,non-toxic
same,antagonism of GHSR-1a receptor,GHSR-1a receptor,does not antagonize
same,serum levels of desacyl ghrelin,[4],no significant effect
same,time of maximum inhibition of serum acyl ghrelin after administration,[4],6 h
same,serum levels of acyl ghrelin,"[4]; n = 5, 6, 12 and 24 h",decreased serum levels of acyl ghrelin
same,weight gain,wt C57BL6 mice; n = 5 vs vehicle n = 6,prevented the significant weight gain
same,fat mass (QMR),wt C57BL6 mice; relative to controls,significantly lower fat mass
same,lean mass (QMR),wt C57BL6 mice; relative to controls,but not lean mass
same,IGF-1 levels,wt mice [5],lower IGF-1 levels
same,blood glucose,wt mice [5],lower blood glucose
same,generalized toxicity by blood chemistries and blood cell counts,wt mice [5],"no evidence of liver, renal, pancreas, or bone marrow toxicities"
same,fat mass (QMR),[6]; [8],did not significantly alter
same,lean mass (QMR),[6]; [8],did not significantly alter
same,weight,"[6]; ghrelin knockout mice on MCT diet, 11 μmol/kg, 1 mo, n = 5 vs vehicle n = 5",did not significantly alter
same,weight gain of treated ghrelin knockout mice versus treated age-matched wt mice,"[6]; separate long term study, one month of administration",gained more weight
same,fat mass,wt mice [7],relative reduction of fat mass
same,food intake,wt mice [7],no effect on food intake
same,lean mass,wt mice [7],without a change in lean mass
same,weight gain,wt mice [7],slowed weight gain
same,insulin response to a glucose challenge,human islet cells,statistically significant increase in insulin response
same,effect in glucose challenge,ghrelin knockout animals,did not have a significant effect
same,effects on UCP2 mRNA in the gastric fundus,"UCP2 mRNA; gastric fundus from mice treated 24 h prior to isolation, n = 3",non-statistically significant effects
same,reduction in UCP2 mRNA in islets,"UCP2 mRNA; islets isolated from mice treated 24 h prior to isolation, compared to D4-tat treated mice, n = 3",20 fold
same,"levels of insulin, ghrelin, or GHSR mRNAs in islets","UCP2 mRNA; islets isolated from treated mice, compared to D4-tat treated mice",no change
